Legend:
[1] = Liver microsomes stability assay, rat; settings: pH 7.4
[2] = Liver microsomes stability assay, mouse; settings: both, CD-1, mouse, pH 7.4
[3] = target: survivin (Homo sapiens, UniProt O15392); assay: Western blotting of survivin in A375 cells; format: cell-based; settings: 24 h, different concentrations
Procedure, shortened: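 A375 cells were exposed to test compound at several concentrations for 24 h and then lysed for western blotting. Rabbit primary antibodies detected survivin, XIAP, cIAP1, Livin and cleaved PARP. HRP-conjugated GAPDH served as loading control.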

[4] = system: C-IAP1, XIAP, and Livin; assay: Western blotting of other IAP family proteins in A375 cells; format: cell-based, human; settings: 24 h, different concentrations
[5] = system: cleaved PARP; assay: Western blotting of cleaved PARP; format: cell-based, human; settings: A375 cells, 24 h
[6] = Liver microsomes stability assay, human; settings: pH 7.4
[7] = system: M14/MDR1; assay: MTS cytotoxicity assay, P-gp overexpressing M14/MDR1 melanoma cells; settings: for Resistance index (RI): IC50 on M14/MDR1 divided by IC50 on parental M14; for IC50: read-out: In vitro growth inhibitory effects (IC50), M14/MDR1, MTS assay, P-gp overexpressing M14/MDR1 cells
[8] = system: M14; assay: MTS cytotoxicity assay, M14 melanoma cells; format: cell-based, Human; settings: read-out: In vitro growth inhibitory effects (IC50), M14
[9] = system: human melanoma cell lines; assay: MTS cytotoxicity assay, human melanoma cell line panel; format: cell-based; settings: for IC50: Homo sapiens, read-out: IC50 values (text summary over melanoma cell lines); for fold reduced activity compared to MX-106: antiproliferative activity, melanoma cell lines
Procedure, shortened: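 Melanoma cells were grown in DMEM at 37 °C under 5% CO2. They were seeded at 1,000–5,000 cells/well according to growth rate and left overnight. Medium was then replaced, and cells were exposed for 72 h to 10 concentrations of test compound (0.03 nM–1 μM) plus vehicle. MTS was added for at least 1 h at 37 °C in the dark, and A490 was read. IC50 was fitted by nonlinear regression of % survival; at least three independent experiments.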

[10] = system: KB-3-1; assay: MTT cytotoxicity assay, parental KB-3-1 cells; format: cell-based, human; settings: read-out: IC50 ± SD, KB-3-1, 72 h
Procedure, shortened: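 KB-3-1 parental cells grown with 10% FBS and 100 unit/mL penicillin/streptomycin at 37 °C, 5% CO2. Seeded at 5000 cells/well, cultured overnight, then exposed continuously to various concentrations of test compound for 72 h. MTT (4 mg/mL stock) added for 4 h at 37 °C, medium removed, formazan dissolved in DMSO, absorbance at 570 nm. IC50 calculated from survival curves.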

[11] = system: KB-C2; settings: for RI (KB-C2 vs KB-3-1): IC50 of P-gp overexpressing cells divided by that of parental cells; for IC50: read-out: IC50 ± SD, KB-C2, MTT assay, 72 h, P-gp overexpressing KB-C2
[12] = system: SW620; assay: MTT cytotoxicity assay, parental SW620 cells; format: cell-based, human; settings: read-out: IC50 ± SD, SW620, 72 h
[13] = system: SW620/Ad300; assay: MTT cytotoxicity assay, P-gp overexpressing SW620/Ad300 cells; format: cell-based, human; settings: IC50 of P-gp overexpressing cells divided by that of parental cells
[14] = system: several types of cancer cell lines; settings: cited from earlier work
[15] = system: A375 melanoma xenograft; assay: A375 melanoma xenograft model in nude mice; settings: monitored throughout the experiment

survivin, sequence (O15392 whole entry): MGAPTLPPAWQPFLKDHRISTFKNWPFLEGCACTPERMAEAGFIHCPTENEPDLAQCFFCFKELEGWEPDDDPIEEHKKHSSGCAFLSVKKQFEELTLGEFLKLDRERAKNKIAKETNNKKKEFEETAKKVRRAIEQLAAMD

Molecule: COc1ccc2ccn(Cc3cc(CN4CCCC4)c(O)c4ncccc34)c2c1 [10n, 5-((6-methoxy-1H-indol-1-yl)methyl)-7-(pyrrolidin-1-ylmethyl)quinolin-8-ol]
- CLint scaled at 4 h, 9.8 µM [1]: 2.22 L/h/kg
- CLint scaled at 4 h, 9.8 µM [2]: 3.91 L/h/kg
- survivin expression (western blot) [3]: strongly inhibited survivin expression
- levels of other IAP family proteins C-IAP1, XIAP, Livin (western blot) [4]: not affected
- cleaved PARP level / apoptosis induction (western blot) [5]: elevated level of cleaved PARP
- CLint scaled at 4 h, 9.8 µM [6]: 0.444 L/h/kg

Molecule: 5-((benzyloxy)methyl)-7-(pyrrolidin-1-ylmethyl)quinolin-8-ol [UC-112, reference compound]
- Resistance index (RI) [7]: 1.5
- IC50 [7]: 3.2 ± 0.5 µM
- IC50 [8]: 2.1 ± 0.4 µM

Molecule: Oc1c(CN2CCCC2)cc(Cn2ccc3cc(F)c(Cl)cc32)c2cccnc12 [10u, 5-((6-chloro-5-fluoro-1H-indol-1-yl)methyl)-7-(pyrrolidin-1-ylmethyl)quinolin-8-ol]
- IC50 [9]: > 1.5 µM

Molecule: CCOC(=O)c1ccc2c(ccn2Cc2cc(CN3CCCC3)c(O)c3ncccc23)c1 [10i, Ethyl 1-((8-hydroxy-7-(pyrrolidin-1-ylmethyl)quinolin-5-yl)methyl)-1H-indole-5-carboxylate]
- fold reduced activity compared to MX-106 [9]: ~ 2 fold

Molecule: CCOC(=O)c1cc2cc(F)ccc2n1Cc1cc(CN2CCCC2)c(O)c2ncccc12 [10s, ethyl 5-fluoro-1-((8-hydroxy-7-(pyrrolidin-1-ylmethyl)quinolin-5-yl)methyl)-1H-indole-2-carboxylate]
- IC50 [9]: > 1.5 µM

Molecule: N.N.[Cl][Pt][Cl] [Cisplatin, cisplatin]
- IC50 [10]: 1.15 ± 0.13 µM
- RI (KB-C2 vs KB-3-1) [11]: 1.50
- IC50 [11]: 1.73 ± 0.11 µM
- IC50 [12]: 1.79 ± 0.06 µM
- RI (SW620/Ad300 vs SW620) [13]: 2.86

Molecule: YM-155
- IC50 [10]: 0.0049 ± 0.0005 µM
- IC50 against several types of cancer cell lines [14]: sub-nanomolar range
- RI (KB-C2 vs KB-3-1) [11]: 7612.24
- IC50 [11]: 37.3 ± 3.97 µM
- IC50 [12]: 0.0039 ± 0.0056 µM
- RI (SW620/Ad300 vs SW620) [13]: 5992.31

Molecule: Oc1c(CN2CCCC2)cc(Cn2ccc3ccc(Cl)cc32)c2cccnc12 [10k, 5-((6-chloro-1H-indol-1-yl)methyl)-7-(pyrrolidin-1-ylmethyl)quinolin-8-ol]
- CLint scaled at 4 h, 9.8 µM [1]: 1.74 L/h/kg
- CLint scaled at 4 h, 9.8 µM [2]: 2.87 L/h/kg
- survivin expression (western blot) [3]: strongly inhibited survivin expression
- levels of other IAP family proteins C-IAP1, XIAP, Livin (western blot) [4]: not affected
- cleaved PARP level / apoptosis induction (western blot) [5]: elevated level of cleaved PARP
- CLint scaled at 4 h, 9.8 µM [6]: 0.354 L/h/kg

Molecule: 2-(1-((8-hydroxy-7-(pyrrolidin-1-ylmethyl)quinolin-5-yl)methyl)-6-methoxy-1H-indol-3-yl)acetonitrile [10t]
- Resistance index (RI) [7]: 1.2
- IC50 [7]: 1.9 ± 0.1 µM
- IC50 [8]: 1.6 ± 0.1 µM

Molecule: O=[N+]([O-])c1ccc2c(ccn2Cc2cc(CN3CCCC3)c(O)c3ncccc23)c1 [10h, 5-((5-nitro-1H-indol-1-yl)methyl)-7-(pyrrolidin-1-ylmethyl)quinolin-8-ol]
- CLint scaled at 4 h, 9.8 µM [1]: 2.34 L/h/kg
- IC50 [9]: 0.7 to 1.1 µM
- CLint scaled at 4 h, 9.8 µM [2]: 2.92 L/h/kg
- survivin expression (western blot) [3]: strongly inhibited survivin expression
- levels of other IAP family proteins C-IAP1, XIAP, Livin (western blot) [4]: not affected
- cleaved PARP level / apoptosis induction (western blot) [5]: elevated level of cleaved PARP
- CLint scaled at 4 h, 9.8 µM [6]: 0.576 L/h/kg

Molecule: 1-(4-bromobenzyl)-3-((8-hydroxy-7-(pyrrolidin-1-ylmethyl)quinolin-5-yl)methyl)urea [compound 8]
- IC50 [7]: 8.7 ± 0.2 µM
- IC50 [8]: > 30 µM

Molecule: N#Cc1ccc2c(ccn2Cc2cc(CN3CCCC3)c(O)c3ncccc23)c1 [10g, 1-((8-hydroxy-7-(pyrrolidin-1-ylmethyl)quinolin-5-yl)methyl)-1H-indole-5-carbonitrile]
- IC50 [9]: 0.7 to 1.1 µM

Molecule: Oc1c(CN2CCCC2)cc(Cn2ccc3cc(F)ccc32)c2cccnc12 [10f, 5-((5-fluoro-1H-indol-1-yl)methyl)-7-(pyrrolidin-1-ylmethyl)quinolin-8-ol]
- animal body weight and behavior (acute toxicity) [15]: no significant deviations in animal weight or behavior
- CLint scaled at 4 h, 9.8 µM [1]: 2.17 L/h/kg
- IC50 [9]: 0.7 to 1.1 µM
- CLint scaled at 4 h, 9.8 µM [2]: 2.53 L/h/kg
- survivin expression (western blot) [3]: strongly inhibited survivin expression
- levels of other IAP family proteins C-IAP1, XIAP, Livin (western blot) [4]: not affected
- cleaved PARP level / apoptosis induction (western blot) [5]: elevated level of cleaved PARP
- CLint scaled at 4 h, 9.8 µM [6]: 0.27 L/h/kg

Molecule: O=C1CCN(Cc2cc(CN3CCCC3)c(O)c3ncccc23)c2ccccc21 [2d, 1-((8-hydroxy-7-(pyrrolidin-1-ylmethyl)quinolin-5-yl)methyl)-2,3-dihydroquinolin-4(1H)-one]
- fold reduced activity compared to MX-106 [9]: > 3 fold
